In ChEMBL document CHEMBL4251745, “The Notch Inhibitors Isolated from Nerium indicum” (J Nat Prod, 2018):
Activity calls are given as the source filed them. The rule behind the calls is not given here.

Columns and labels:
[1] = biological target: Neurogenic locus notch homolog protein 1 (Mus musculus, UniProt Q01705); assay: Inhibition of recombinant mouse N-terminal FLAG-tagged Notch1 (1704 to 2531 residues) expressed in human LS174T cells assessed as reduction in doxycycline-induced NICD expression after 12 hrs by Bright-Glo luciferase reporter gene assay; assay type: cell-based
Neurogenic locus notch homolog protein 1, sequence (Q01705 whole entry, the tested form may be a part): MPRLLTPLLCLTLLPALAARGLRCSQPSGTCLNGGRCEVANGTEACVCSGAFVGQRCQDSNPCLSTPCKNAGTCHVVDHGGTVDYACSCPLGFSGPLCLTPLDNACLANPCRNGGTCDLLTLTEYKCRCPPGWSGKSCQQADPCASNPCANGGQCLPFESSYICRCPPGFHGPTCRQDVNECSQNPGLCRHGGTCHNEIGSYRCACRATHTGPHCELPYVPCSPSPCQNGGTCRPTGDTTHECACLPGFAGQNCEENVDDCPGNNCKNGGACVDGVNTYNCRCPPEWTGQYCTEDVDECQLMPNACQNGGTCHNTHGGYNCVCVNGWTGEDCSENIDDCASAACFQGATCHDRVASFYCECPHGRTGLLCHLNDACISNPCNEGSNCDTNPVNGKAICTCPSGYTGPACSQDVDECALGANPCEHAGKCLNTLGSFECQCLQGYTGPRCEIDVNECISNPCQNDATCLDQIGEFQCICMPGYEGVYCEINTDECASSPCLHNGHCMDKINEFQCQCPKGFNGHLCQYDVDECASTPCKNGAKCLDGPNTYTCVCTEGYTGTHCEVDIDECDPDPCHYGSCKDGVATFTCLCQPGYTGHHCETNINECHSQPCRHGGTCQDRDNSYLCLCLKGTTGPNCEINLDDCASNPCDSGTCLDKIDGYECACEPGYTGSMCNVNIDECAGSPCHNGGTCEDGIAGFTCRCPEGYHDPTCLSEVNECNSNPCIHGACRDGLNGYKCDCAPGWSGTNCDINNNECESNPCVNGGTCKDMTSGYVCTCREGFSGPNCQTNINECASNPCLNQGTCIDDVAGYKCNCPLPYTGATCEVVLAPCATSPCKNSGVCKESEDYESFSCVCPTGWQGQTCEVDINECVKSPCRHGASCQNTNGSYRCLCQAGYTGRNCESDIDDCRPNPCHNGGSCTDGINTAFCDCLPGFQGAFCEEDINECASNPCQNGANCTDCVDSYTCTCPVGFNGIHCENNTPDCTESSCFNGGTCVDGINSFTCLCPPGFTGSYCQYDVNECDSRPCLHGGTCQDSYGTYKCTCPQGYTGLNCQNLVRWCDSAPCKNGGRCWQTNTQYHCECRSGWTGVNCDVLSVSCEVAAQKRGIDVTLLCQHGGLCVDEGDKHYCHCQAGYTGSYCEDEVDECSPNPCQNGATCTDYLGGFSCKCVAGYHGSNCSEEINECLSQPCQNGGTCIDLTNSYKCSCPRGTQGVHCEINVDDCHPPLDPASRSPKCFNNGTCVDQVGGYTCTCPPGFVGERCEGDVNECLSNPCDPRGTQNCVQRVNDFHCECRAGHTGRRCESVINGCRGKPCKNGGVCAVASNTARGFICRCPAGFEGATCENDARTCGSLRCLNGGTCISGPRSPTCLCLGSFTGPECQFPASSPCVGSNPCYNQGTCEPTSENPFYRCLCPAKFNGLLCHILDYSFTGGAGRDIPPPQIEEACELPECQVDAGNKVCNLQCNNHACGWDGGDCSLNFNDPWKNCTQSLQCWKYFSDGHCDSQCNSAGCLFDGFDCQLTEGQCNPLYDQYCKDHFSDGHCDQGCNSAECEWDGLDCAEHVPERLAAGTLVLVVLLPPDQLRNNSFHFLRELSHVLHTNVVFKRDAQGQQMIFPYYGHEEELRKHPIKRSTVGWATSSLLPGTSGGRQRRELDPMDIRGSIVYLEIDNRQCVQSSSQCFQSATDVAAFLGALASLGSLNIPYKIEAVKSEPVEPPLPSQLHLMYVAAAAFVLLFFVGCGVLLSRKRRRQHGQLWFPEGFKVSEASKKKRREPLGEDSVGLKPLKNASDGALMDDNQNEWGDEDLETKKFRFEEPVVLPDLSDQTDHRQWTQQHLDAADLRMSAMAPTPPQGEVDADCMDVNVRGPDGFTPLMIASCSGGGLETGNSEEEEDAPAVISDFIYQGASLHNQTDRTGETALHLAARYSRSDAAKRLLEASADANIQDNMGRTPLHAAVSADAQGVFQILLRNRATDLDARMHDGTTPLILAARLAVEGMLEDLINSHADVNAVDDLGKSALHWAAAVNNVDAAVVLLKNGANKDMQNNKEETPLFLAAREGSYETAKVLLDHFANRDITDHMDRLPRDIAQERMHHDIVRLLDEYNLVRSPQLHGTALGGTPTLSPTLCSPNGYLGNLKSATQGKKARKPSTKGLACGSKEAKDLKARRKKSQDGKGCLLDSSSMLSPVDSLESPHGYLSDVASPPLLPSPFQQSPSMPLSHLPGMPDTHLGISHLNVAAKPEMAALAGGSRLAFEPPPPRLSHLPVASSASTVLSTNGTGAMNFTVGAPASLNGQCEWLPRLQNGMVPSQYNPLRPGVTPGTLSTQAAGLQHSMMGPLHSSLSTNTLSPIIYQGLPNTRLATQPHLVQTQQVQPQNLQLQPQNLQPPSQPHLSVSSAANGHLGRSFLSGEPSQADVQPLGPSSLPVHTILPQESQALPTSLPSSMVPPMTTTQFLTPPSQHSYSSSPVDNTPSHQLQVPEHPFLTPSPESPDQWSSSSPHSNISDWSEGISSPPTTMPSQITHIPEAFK
Method in brief: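 LS174T cells stably carrying a luciferase reporter under 12× RBP-J sites (β-globin promoter), 2 × 10^4 per well. After 12 h, doxycycline 50 ng/mL for 12 h induced Notch1(1704–2531). Then dox-free medium with compound, 0.1% DMSO, 12 h at 37 °C. Read by Bright-Glo luminescence, n = 3, with parallel FMCA viability.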

LS174T = assay: Inhibition of doxycycline-induced Notch1 (1704 to 2531 residues) expression in human LS174T cells after 12 hrs by Western blot analysis; assay type: functional, cell-based
Method in brief: (§1)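 LS174T Notch assay cells at 1 × 10^6 per 6 cm dish, 12 h at 37 °C, then doxycycline 50 ng/mL for 12 h to induce FLAG-Notch1(1704–2531). Switched to fresh medium with compound for 12 h. Lysates probed by western blot with anti-FLAG, anti-cleaved Notch1 (Val1744), anti-HES1 or anti-HES5, β-actin control.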

[2] = biological target: Neurogenic locus notch homolog protein 1 (Homo sapiens) (UniProt P46531); assay: Inhibition of Notch1 in human HPBALL cells assessed as reduction in NICD expression at 0.5 uM after 12 hrs by Western blot analysis; assay type: cell-based
Neurogenic locus notch homolog protein 1 (Homo sapiens), sequence (P46531 whole entry, the tested form may be a part): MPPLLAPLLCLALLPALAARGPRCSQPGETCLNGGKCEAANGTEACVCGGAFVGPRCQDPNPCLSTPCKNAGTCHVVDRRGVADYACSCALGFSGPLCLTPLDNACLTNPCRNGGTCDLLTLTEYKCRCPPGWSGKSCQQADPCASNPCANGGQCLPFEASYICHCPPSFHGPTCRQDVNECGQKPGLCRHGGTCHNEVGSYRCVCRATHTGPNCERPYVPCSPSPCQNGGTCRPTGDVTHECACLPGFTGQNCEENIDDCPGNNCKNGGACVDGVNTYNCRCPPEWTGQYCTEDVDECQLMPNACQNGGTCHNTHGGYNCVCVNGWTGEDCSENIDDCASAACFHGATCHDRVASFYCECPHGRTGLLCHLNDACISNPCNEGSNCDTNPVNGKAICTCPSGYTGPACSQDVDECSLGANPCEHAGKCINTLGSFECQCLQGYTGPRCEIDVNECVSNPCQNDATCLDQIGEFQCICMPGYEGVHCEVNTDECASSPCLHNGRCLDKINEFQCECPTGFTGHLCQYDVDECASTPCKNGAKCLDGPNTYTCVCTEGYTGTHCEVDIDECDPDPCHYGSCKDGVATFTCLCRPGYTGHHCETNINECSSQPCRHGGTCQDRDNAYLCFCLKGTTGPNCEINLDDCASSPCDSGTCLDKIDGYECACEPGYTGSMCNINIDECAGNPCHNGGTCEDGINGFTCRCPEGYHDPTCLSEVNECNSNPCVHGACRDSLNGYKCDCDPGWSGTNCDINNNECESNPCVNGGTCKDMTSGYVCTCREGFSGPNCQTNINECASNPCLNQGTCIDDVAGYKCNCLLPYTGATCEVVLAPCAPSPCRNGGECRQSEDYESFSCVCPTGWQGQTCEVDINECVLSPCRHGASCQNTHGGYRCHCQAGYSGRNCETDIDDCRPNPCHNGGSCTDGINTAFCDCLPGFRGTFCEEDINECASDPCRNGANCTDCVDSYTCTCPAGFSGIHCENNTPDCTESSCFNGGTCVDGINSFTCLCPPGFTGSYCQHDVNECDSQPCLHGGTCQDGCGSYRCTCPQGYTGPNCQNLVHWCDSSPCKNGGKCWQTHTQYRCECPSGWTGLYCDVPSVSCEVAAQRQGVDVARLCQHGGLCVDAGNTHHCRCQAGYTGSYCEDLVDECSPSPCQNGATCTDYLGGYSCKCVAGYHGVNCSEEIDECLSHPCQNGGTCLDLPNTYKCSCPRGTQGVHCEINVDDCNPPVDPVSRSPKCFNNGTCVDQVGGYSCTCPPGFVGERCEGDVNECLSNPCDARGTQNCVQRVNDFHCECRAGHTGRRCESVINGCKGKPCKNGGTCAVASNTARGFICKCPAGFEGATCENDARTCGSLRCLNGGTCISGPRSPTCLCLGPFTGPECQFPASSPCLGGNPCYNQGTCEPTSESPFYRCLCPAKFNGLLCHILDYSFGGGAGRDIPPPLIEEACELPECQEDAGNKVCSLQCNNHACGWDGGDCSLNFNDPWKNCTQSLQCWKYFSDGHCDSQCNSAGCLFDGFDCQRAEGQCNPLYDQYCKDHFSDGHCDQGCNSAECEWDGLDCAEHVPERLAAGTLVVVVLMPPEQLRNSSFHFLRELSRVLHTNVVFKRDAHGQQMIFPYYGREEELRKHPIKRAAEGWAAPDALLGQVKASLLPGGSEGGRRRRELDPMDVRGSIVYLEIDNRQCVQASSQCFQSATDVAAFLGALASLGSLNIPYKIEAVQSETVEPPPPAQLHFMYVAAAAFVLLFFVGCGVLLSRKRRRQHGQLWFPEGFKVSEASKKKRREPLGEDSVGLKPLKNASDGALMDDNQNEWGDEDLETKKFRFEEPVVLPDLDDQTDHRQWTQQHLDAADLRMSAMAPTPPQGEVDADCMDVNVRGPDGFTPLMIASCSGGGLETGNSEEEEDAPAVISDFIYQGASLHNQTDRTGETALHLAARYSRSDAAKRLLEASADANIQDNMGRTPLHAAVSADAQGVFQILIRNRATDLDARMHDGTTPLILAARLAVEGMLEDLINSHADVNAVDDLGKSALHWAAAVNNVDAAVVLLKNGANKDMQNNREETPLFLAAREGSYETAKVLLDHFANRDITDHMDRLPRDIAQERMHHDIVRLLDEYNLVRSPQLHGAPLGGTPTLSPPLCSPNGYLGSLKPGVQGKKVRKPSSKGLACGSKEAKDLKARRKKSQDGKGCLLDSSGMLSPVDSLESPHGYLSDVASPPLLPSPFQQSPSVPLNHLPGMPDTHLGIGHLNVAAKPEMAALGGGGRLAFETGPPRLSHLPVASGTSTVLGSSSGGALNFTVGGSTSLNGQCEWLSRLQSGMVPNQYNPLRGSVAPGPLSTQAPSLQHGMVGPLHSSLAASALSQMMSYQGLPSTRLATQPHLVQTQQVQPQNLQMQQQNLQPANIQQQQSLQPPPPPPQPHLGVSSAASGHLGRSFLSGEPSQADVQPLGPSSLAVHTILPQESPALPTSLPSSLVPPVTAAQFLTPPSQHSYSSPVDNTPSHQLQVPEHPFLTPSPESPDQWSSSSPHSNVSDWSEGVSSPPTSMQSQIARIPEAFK

HPBALL [3] = assay: Down regulation of Notch1 expression in human HPBALL cells at 0.5 uM after 12 hrs by Western blot analysis; assay type: functional, cell-based
[4] = biological target: Neurogenic locus notch homolog protein 1 (Mus musculus) (UniProt Q01705); assay: Inhibition of doxycycline-induced recombinant mouse N-terminal FLAG-tagged Notch1 (1704 to 2531 residues) activation expressed in human LS174T cells assessed as reduction in Hes5 level at 0.05 to 0.3 uM after 12 hrs by Western blot analysis; assay type: cell-based; method in brief: as §1
Neurogenic locus notch homolog protein 1 (Mus musculus), sequence (Q01705 whole entry, the tested form may be a part): as the sequence (Q01705 whole entry, the tested form may be a part) above

[5] = biological target: Neurogenic locus notch homolog protein 1 (Homo sapiens) (UniProt P46531); assay: Inhibition of Notch1 in human HPBALL cells assessed as reduction in HES1 expression after 72 hrs by Western blot analysis; assay type: cell-based
Method in brief: (§2)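 HPB-ALL cells at 5 × 10^5 per 6 cm dish in RPMI-1640/10% FBS containing a range of compound concentrations, 72 h at 37 °C. Lysates run on SDS-PAGE and PVDF; probed with anti-HES1 or anti-cleaved Notch1 (Val1744) for NICD, β-actin control, ECL read-out.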

[6] = biological target: Neurogenic locus notch homolog protein 1 (Homo sapiens) (UniProt P46531); assay: Inhibition of Notch1 in human HPBALL cells assessed as reduction in NICD expression at 0.5 uM after 12 hrs in presence of proteasome inhibitor MG132 by Western blot analysis; assay type: cell-based
Method in brief: (§3)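 HPB-ALL cells at 1 × 10^6 per 6 cm dish, treated 12 h at 37 °C with compound plus proteasome inhibitor MG132 (18.5 μM). Lysates blotted on PVDF, probed for cleaved Notch1 (Val1744)/NICD with β-actin loading control, ECL detection.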

[7] = biological target: Neurogenic locus notch homolog protein 1 (Homo sapiens) (UniProt P46531); assay: Inhibition of Notch1 in human HPBALL cells assessed as reduction in NICD expression after 72 hrs by Western blot analysis; assay type: cell-based; method in brief: as §2
[8] = biological target: Neurogenic locus notch homolog protein 1 (Mus musculus) (UniProt Q01705); assay: Inhibition of doxycycline-induced recombinant mouse N-terminal FLAG-tagged Notch1 (1704 to 2531 residues) activation expressed in human LS174T cells assessed as reduction in Hes1 level at 0.05 to 0.3 uM after 12 hrs by Western blot analysis; assay type: cell-based; method in brief: as §1
HPBALL [9] = assay: Down regulation of Notch1 expression in human HPBALL cells at 0.5 uM after 12 hrs in presence of proteasome inhibitor MG132 by Western blot analysis; assay type: functional, cell-based; method in brief: as §3
[10] = biological target: Neurogenic locus notch homolog protein 1 (Mus musculus) (UniProt Q01705); assay: Inhibition of doxycycline-induced recombinant mouse N-terminal FLAG-tagged Notch1 (1704 to 2531 residues) activation expressed in human LS174T cells assessed as reduction in NCID expression after 12 hrs by Western blot analysis; assay type: cell-based; method in brief: as §1
HEK293 = assay: Cytotoxicity against HEK293 cells after 72 hrs by fluorescence assay; assay type: cell-based; conditions: Homo sapiens, HEK293, 72 h
Method in brief: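 HEK293 cells at 1 × 10^4 per well in DMEM with 10% FBS and penicillin/streptomycin. Pre-incubated 24 h at 37 °C, then medium replaced with fresh medium holding a range of compound concentrations. Exposed 72 h; medium removed and proliferation read by fluorometric microculture cytotoxicity assay (FMCA).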

HPBALL [11] = assay: Cytotoxicity against human HPBALL cells after 72 hrs by alamar blue dye based fluorescence assay; assay type: functional, cell-based
Method in brief: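 HPB-ALL T-ALL cells at 1 × 10^4 per well in RPMI-1640 with 10% FBS and penicillin/streptomycin. Compound added at seeding over a concentration range; 72 h at 37 °C. AlamarBlue then added for 4 h and fluorescence read to give viability.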

HPBALL [12] = assay: Effect on Notch1 mRNA expression in human HPBALL cells at 0.1 to 0.5 uM measured after 12 hrs; assay type: functional, cell-based
[13] = biological target: Neurogenic locus notch homolog protein 1 (Mus musculus) (UniProt Q01705); assay: Inhibition of doxycycline-induced recombinant mouse N-terminal FLAG-tagged Notch1 (1704 to 2531 residues) activation expressed in human LS174T cells assessed as reduction in NCID expression at 0.5 uM after 12 hrs in presence of proteasome inhibitor MG132 by Western blot analysis; assay type: cell-based

CO[C@@H]1C[C@H](O[C@H]2CC[C@@]3(C)[C@H](CC[C@@H]4[C@@H]3CC[C@]3(C)C(C5=CC(=O)OC5)=CC[C@]43O)C2)O[C@H](C)[C@@H]1O
IC50 ([1]; ls174t): Not Active

CO[C@H]1C[C@H](O[C@H]2CC[C@@]3(C)[C@H](CC[C@@H]4[C@@H]3CC[C@]3(C)[C@@H](C5=CC(=O)OC5)[C@@H](OC(C)=O)C[C@]43O)C2)O[C@@H](C)[C@@H]1O [OLEANDRIN]
IC50 ([1]; read-out: IC50): 0.12 µM
inhibition (LS174T): Dose-dependent effect
inhibition [2]: Active
Activity (HPBALL [3]): Active
inhibition [4]: Active
inhibition [5]: Dose-dependent effect
inhibition [6]: inactive
inhibition [7]: Dose-dependent effect
inhibition [8]: Active
Activity (HPBALL [9]): Active
inhibition [10]: Dose-dependent effect
IC50 (HEK293): 0.028 µM
IC50 (HPBALL [11]): 0.014 µM
Activity (HPBALL [12]): inactive
inhibition [13]: inactive

CO[C@H]1C[C@H](O[C@H]2CC[C@@]3(C)[C@H](CC[C@@H]4[C@@H]3CC[C@]3(C)[C@@H](C5=CC(=O)OC5)[C@@H](O)C[C@]43O)C2)O[C@@H](C)[C@@H]1O
IC50 ([1]; read-out: IC50): 2.5 µM

C[C@]12CC[C@H](O)C[C@H]1CC[C@@H]1[C@@H]2CC[C@]2(C)[C@@H](C3=CC(=O)OC3)CC[C@]12O [DIGITOXIGENIN]
IC50 ([1]; ls174t): Not Active

CO[C@@H]1C[C@H](O[C@H]2CC[C@@]3(C)[C@H](CC[C@@H]4[C@@H]3CC[C@]3(C)[C@@H](C5=CC(=O)OC5)[C@@H](OC(C)=O)C[C@]43O)C2)O[C@H](C)[C@@H]1O
IC50 ([1]; read-out: IC50): 2.7 µM

CO[C@H]1C[C@H](O[C@H]2CC[C@@]3(C)[C@H](CC[C@@H]4[C@@H]3CC[C@]3(C)[C@@H](C5=CC(=O)OC5)CC[C@]43O)C2)O[C@@H](O)[C@@H]1O
IC50 ([1]; read-out: IC50): 2.7 µM

CO[C@@H]1C[C@H](O[C@H]2CC[C@@]3(C)[C@H](CC[C@]4(O)[C@@H]3CC[C@]3(C)[C@@H](C5=CC(=O)OC5)CC[C@@]34O)C2)O[C@H](C)[C@@H]1O
IC50 ([1]; ls174t): Not Active

CO[C@@H]1C[C@H](O[C@H]2CC[C@@]3(C)[C@H](CC[C@@H]4[C@@H]3CC[C@]3(C)[C@@H](C5=CC(=O)OC5)CC[C@]43O)C2)O[C@H](C)[C@@H]1O
IC50 ([1]; read-out: IC50): 4.2 µM
